Source: PubChem (The Scripps Research Institute Molecular Screening Center)
OXTR potentiate: human OXTR potentiators, primary screen, fluorescence, CHO-OTR cells, Fluo-8 calcium | Oxytocin receptor (Homo sapiens), P30559 | Fluo-8 calcium fluorescence, potentiator mode; 0% = oxytocin EC15, 100% = EC100 | activation, % at 3 µM | hit rate 0.061% among 320,000;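 active = activation above that plate's cutoff, the mean activation of tested compounds plus 3 SD, cut at about 6.6% in these data, passing the limit was not always enough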;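 note: 100% uses oxytocin at 75 nM as the full agonist control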
Target sequence (P30559 whole entry, looked up): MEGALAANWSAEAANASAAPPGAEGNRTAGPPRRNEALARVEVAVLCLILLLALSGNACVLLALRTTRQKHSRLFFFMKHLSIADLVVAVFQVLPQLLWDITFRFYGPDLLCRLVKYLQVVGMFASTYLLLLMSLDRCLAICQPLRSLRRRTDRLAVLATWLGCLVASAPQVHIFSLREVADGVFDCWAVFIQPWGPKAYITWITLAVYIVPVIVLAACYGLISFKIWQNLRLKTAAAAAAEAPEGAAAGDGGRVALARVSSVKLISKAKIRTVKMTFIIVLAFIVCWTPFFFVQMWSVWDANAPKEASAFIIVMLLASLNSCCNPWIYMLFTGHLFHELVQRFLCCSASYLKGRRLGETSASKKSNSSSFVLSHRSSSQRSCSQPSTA
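Assay system: CHO cell line stably expressing human OTR | Also added: Oxytocin at about EC15, sub-maximal agonist stimulus | Times: Compound 6 min at room temperature before oxytocin, 100 s read | Measured by: Fluo-8 intracellular calcium fluorescence, ex 470-495, em 515-575 nm | Controls: EC15 oxytocin alone as 0%, 75 nM oxytocin as 100%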
OXTR ag: human OXTR agonists, primary screen, fluorescence, CHO-OTR cells, Fluo-8 calcium; Oxytocin receptor (Homo sapiens), P30559; Fluo-8 calcium fluorescence; normalized: DMSO 0%, oxytocin 100%; activation, % at 3 µM; hit rate 0.32% among 320,000; AID 2435, 2010;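 active = activation above the mean of all tested compounds plus 3 SD, cutoff set per screening run, cut at about 20% in these data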;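 note: peak over basal fluorescence ratio from a 100 s FLIPR kinetic read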
OX1R antag-1: antagonists of human orexin 1 receptor (OX1R); Orexin/Hypocretin receptor type 1 (Homo sapiens), O43613; OX1R-expressing cells, FRET antagonist read-out; inhibition, % at 6.6 µM; hit rate 1.8% among 330,000; in the data active = inhibition mostly above about 38%, no sharp cut-off; inactive = mostly below about 40%;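 note: 0% = agonist challenge alone and 100% = reference antagonist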
OX1R antag-2: OX1R (HCRTR1) antagonists, primary screen, fluorescence, CHO/OX1R cells, Fluo-8 calcium, orexin A; Orexin/Hypocretin receptor type 1 (Homo sapiens), O43613; Fluo-8 calcium fluorescence; inhibition, % at 5 µM; hit rate 0.43% among 330,000; AID 434989, 2010;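 active = inhibition above its plate's threshold, mean inhibition of all tested compounds on the plate plus 3 SD, cut at about 37% in these data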;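 note: 0% = orexin A challenge wells and 100% = SB-334867-A antagonist wells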
CHO parental Ca: ATP-evoked calcium signal inhibitors, parental CHO, primary screen, counter-screen for OX1R antagonist project, cell-based, fluorescence, Fluo-8 calcium dye; hit rate 0.63% among 330,000; parental CHO-K1, ATP-induced calcium, Fluo-8 fluorescence; inhibition, % at 5.6 µM; AID 463079, 2010;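 active = inhibition above that plate's mean sample inhibition plus 3 SD, cut at about 26% in these data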;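 note: 0% = ATP-challenged DMSO wells and 100% = DMSO wells without ATP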
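Measured by: calcium-sensitive Fluo-8 fluorescence / Test system: CHO parental line / Controls: ATP-challenged DMSO wells low, unchallenged DMSO wells high / Measure: % inhibition / Compound: single nominal dose of 5.6 µM per compound / Replicates: single well per compound, no replicates / Reagent: ATP as calcium-mobilizing challenge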
V1aR counter: agonists of human V1a receptor, primary screen, counter-screen for OXTR agonist project, fluorescence, CHO-V1R cells; Vasopressin V1a receptor (Homo sapiens), P37288; Fluo-8 calcium fluorescence, agonist mode; 0% DMSO, 100% 3 nM vasopressin; activation, % at 3 µM; hit rate 0.25% among 320,000; AID 2797, 2010;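 active = activation above the mean activation of all tested compounds plus 3 SD, per screening run, cut at about 20% in these data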;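 note: signal is peak over basal fluorescence ratio across a 100 second FLIPR read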
Numbers without * were called inactive. Most compounds without a hit are left out; they make up all but 2.6% or so of the library.

SMILES	OXTR potentiate	OXTR ag	OX1R antag-1	OX1R antag-2	CHO parental Ca	V1aR counter
COC(=O)C1=C(O)/C(=C/c2cccc(OC)c2O)N=C1C	0	0	63*	-16	14	0
COc1ccc(C)cc1NS(=O)(=O)c1ccc2c(c1)NC(=O)C(C)S2 (centres undefined)	-11	8	34	-4	-6	10
COc1cc(NC(=O)c2ccc(=O)[nH]n2)cc(OC)c1OC	-9	1	8	5	4	1
Cc1ccnc(-n2c(CCN3C(=O)c4ccccc4C3=O)nc3ccccc3c2=O)c1	-12	-1	17	-43	-7	0
COc1ccccc1CC(=O)Nc1cccc(C(=O)Nc2nccs2)c1	-4	-1	49*	-12	-16	0
Cn1c2ccccc2c(=O)c2c(=O)n(C3CCCCC3)c(-c3ccco3)nc21	-3	17	14	-16	4	29*
CC1CCCCN1CCNC(=O)C1CCCN(S(=O)(=O)c2cccc3nsnc23)C1 (centres undefined)	-6	1	46*	-21	-28	0
CCc1ccccc1N1C(=O)CN(Cc2cc(OC)c(OC)c(OC)c2)C1=S	-7	0	37*	-6	-15	1
N#C/C(=C\Nc1ccc2c(c1)OCCO2)c1nc(-c2ccccc2)cs1	-16	1	9	-7	-4	0
Cc1ccsc1/C=N/NC(=O)c1nnn(-c2nonc2N)c1CN(C)c1ccccc1	-13	6	50*	20	-4	7
CC(/C=N/NC(=O)c1cc(C(C)C)[nH]n1)=C\c1ccccc1	-1	-1	3	-14	-9	0
Fc1cccc(NC(=S)NCCc2ccccc2)c1	-15	4	30	-18	1	6
Cc1nc(Nc2ccc3c(c2)OCCO3)c2oc3ccccc3c2n1	-2	-2	55*	-24	-32	-1
CCC(=O)N(CC)C1=C(O)c2ccccc2C(=O)C1=O	-8	1	58*	-1	0	0
O=C1/C(=C/c2ccc(O)c(O)c2)Oc2cc(O)ccc21	-5	8	24	14	15	5
COc1ccc(C2C=C(c3ccc(Br)s3)Nc3ncnn32)cc1OC (centres undefined)	-23	23*	31	4	-7	17
O=C(Nc1ccccc1C(=O)Nc1nnc(C(F)(F)F)s1)c1ccccc1	-21	16	72*	54*	59*	13
CC(=O)Nc1ncc(Cc2cccc(Cl)c2Cl)s1	-8	3	16	-10	-2	3
Cc1nn(C)c(C)c1CN(C)S(=O)(=O)c1ccc2ccccc2c1	-21	14	53*	27	38*	10
Cc1ccc(S(=O)(=O)NNC(=O)Nc2ccc(Cl)c(Cl)c2)cc1	-3	2	194*	-7	22	3
Cc1ccc2c(c1)c1c3n2CCN(C(=O)C2CC2)C3CCC1 (centres undefined)	-3	-2	12	-28	-25	-1
CCOC(=O)N/N=C\c1ccc([N+](=O)[O-])s1	-4	-1	52*	-4	-4	0
CC1(C)OC(=O)N(c2ccccc2)C12C=Cc1cc(Br)ccc1O2 (centres undefined)	-8	-1	9	-16	36*	0
Cc1ccc2nc(/C(C#N)=C\c3cc(C)n(-c4cccc([N+](=O)[O-])c4)c3C)[nH]c2c1	-4	-1	59*	-2	2	-1
O=C(Nc1cccc(Cl)c1)Nc1cccc(Cl)c1	-22	14	92*	39*	74*	9
SMILES	OXTR potentiate	OXTR ag	OX1R antag-1	OX1R antag-2	CHO parental Ca	V1aR counter
CCc1cc2cc(C)ccc2nc1SCC(=O)NNC(=O)c1ccco1	-11	-1	48*	-19	-14	0
COc1cc(NC(=O)C(c2ccccc2)c2ccccc2)c(C(=O)O)cc1OC	-7	0	-1	-18	-3	-1
Cc1cc(C)n2nc(N)c(N=Nc3cccc(Cl)c3)c2n1	-11	-1	51*	-17	-3	-1
CC(=O)Nc1ccc(S(=O)(=O)NNC(=O)c2ccc([N+](=O)[O-])cc2)cc1	-12	0	19	-15	-9	-1
C/C(N)=C(/C#N)C(=O)COC(=O)c1ccc(OCC2CCCO2)cc1 (centres undefined)	-5	2	21	-5	-4	4
O=C(C[C@@H]1C/C=C\C[C@@H](Cc2ccc(F)cc2)C(=O)OC[C@H]2CCCN2C1=O)NCCO	-7	0	8	-9	-3	1
O=C1OC(c2ccc3c(c2)OCO3)N(C(=O)c2ccc(Cl)c(Cl)c2)c2ccccc21 (centres undefined)	-18	1	76*	-1	2	2
c1ccc(CNc2nc(-c3cccs3)nc3ccccc23)nc1	-9	-1	54*	-1	-17	1
Nc1ncc(Br)cc1S(=O)(=O)Nc1cc(C(F)(F)F)cc(C(F)(F)F)c1	-10	9	85*	25	25	12
CC(=O)c1cccc(Nc2ncnc3ccc(Br)cc23)c1	-4	-2	74*	-13	-27	2
CC1(C)Cc2c(cnn2-c2ccccc2)C(NC(=O)CCCN2CCCCC2=O)C1 (centres undefined)	-7	-1	0	-7	-9	3
CC(Oc1ccc(Cl)cc1)C(=O)NCC1CCCO1 (centres undefined)	1	0	19	-5	-10	-1
O=C(NC(=S)NNC(=O)c1ccccc1O)c1ccc(F)cc1	-26	34*	16	0	4	32*
CCOC(=O)N1CCN(CC(=O)Nc2ccc(F)c(F)c2F)CC1	0	1	6	-1	-7	1
COc1cc([N+](=O)[O-])c(N2CCOCC2)c([N+](=O)[O-])c1OC	-14	2	22	-13	-21	2
Cc1cccn2c(=O)c3cc(C(N)=S)c(=N)n(CCCN4CCOCC4)c3nc12	-15	0	64	-14	-12	-1
C/C(=N\N=c1/sc2ccccc2n1C)c1ccccn1	-3	-2	62*	-6	-23	-1
CCOC(=O)c1sc2nc(C)nc(SC(C)C(=O)NC3CC3)c2c1C (centres undefined)	-2	0	5	-1	-21	0
